# Assay results reported in ChEMBL document CHEMBL4406825, “Design, synthesis and preliminary bioactivity evaluations of 8-hydroxyquinoline derivatives as matrix metalloproteinase (MMP) inhibitors” (Eur J Med Chem, 2019).
# Legend:
# [1] = target: T1, Matrix metalloproteinase-9 (Homo sapiens, UniProt P14780); test: Inhibition of recombinant human MMP9 using thiopeptide as substrate preincubated for 30 mins followed by substrate addition and measured every min for 20 mins by colorimetric assay
# [2] = target: T2, 72 kDa type IV collagenase (Homo sapiens, UniProt P08253); test: Inhibition of recombinant human MMP2 using thiopeptide as substrate preincubated for 30 mins followed by substrate addition and measured every mins for 20 min by colorimetric assay
# Target sequence in this assay (P08253 whole entry): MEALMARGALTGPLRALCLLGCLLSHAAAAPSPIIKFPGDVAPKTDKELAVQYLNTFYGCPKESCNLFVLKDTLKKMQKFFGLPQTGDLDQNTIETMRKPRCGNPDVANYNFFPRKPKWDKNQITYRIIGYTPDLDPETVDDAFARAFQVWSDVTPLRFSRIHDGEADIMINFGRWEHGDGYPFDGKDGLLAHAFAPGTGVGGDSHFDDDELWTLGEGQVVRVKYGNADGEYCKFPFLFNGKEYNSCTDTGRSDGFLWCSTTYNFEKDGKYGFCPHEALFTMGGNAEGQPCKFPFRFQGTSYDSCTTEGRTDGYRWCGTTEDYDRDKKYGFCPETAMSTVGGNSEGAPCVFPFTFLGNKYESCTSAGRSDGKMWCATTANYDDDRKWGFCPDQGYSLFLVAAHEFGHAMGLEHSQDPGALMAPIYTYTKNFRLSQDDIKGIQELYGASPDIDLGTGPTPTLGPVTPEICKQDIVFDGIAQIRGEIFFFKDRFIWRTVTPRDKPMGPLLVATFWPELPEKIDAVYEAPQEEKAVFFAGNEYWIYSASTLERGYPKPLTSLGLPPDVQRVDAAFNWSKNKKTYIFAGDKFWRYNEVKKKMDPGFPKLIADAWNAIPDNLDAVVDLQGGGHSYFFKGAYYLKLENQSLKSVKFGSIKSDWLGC
# [3] = target: T2, 72 kDa type IV collagenase; test: Inhibition of recombinant human MMP2 at 10 uM using thiopeptide as substrate preincubated for 30 mins followed by substrate addition and measured every min for 20 mins by colorimetric assay relative to control
# Method in brief: (§1)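 Colorimetric kit assay: human recombinant enzyme plus inhibitor in assay buffer for 30 min at 37 °C, then chromogenic MMP substrate added; A412 recorded each minute over 20 min. Enzyme-free blanks and inhibitor-free controls included.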
# Target sequence in this assay (P08253 110-660 limits assumed): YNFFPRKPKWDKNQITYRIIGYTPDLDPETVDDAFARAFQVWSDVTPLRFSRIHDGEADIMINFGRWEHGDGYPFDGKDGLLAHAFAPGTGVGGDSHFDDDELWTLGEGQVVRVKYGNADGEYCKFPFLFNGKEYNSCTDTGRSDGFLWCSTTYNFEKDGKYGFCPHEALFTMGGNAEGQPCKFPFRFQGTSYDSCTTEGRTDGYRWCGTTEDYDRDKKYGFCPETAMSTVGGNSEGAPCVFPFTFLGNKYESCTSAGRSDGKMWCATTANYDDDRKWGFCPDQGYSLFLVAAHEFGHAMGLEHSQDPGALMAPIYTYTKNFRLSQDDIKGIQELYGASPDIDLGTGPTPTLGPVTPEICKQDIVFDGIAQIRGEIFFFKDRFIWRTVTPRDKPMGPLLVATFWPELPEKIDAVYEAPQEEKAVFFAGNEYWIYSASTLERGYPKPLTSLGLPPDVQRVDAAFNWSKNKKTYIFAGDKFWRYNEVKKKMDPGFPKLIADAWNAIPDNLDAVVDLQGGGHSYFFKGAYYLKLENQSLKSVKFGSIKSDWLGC
# [4] = target: T1, Matrix metalloproteinase-9; test: Inhibition of recombinant human MMP9 at 10 uM using thiopeptide as substrate preincubated for 30 mins followed by substrate addition and measured every min for 20 mins by colorimetric assay relative to control; method in brief: as §1
# T1 sequence (P14780 whole entry): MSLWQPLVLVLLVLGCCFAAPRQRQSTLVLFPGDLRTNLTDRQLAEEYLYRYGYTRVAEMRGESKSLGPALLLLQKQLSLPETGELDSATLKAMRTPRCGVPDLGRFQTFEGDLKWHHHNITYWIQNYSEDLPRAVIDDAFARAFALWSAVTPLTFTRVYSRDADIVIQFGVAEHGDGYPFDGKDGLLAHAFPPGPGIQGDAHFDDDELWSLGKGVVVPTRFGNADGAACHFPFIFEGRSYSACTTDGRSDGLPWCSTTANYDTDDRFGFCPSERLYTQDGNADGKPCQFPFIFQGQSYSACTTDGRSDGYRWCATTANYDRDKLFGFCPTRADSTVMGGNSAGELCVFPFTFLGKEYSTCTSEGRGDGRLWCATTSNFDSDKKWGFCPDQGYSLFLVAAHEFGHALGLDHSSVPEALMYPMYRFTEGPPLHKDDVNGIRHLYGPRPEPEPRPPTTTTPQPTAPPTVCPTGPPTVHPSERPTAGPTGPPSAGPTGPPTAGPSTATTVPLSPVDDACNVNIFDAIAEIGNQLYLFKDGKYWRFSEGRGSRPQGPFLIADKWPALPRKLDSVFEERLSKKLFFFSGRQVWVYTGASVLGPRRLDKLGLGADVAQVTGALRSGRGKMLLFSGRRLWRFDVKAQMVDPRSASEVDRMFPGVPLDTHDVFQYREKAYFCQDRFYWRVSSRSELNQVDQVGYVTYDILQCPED
IC50 [1] [µM],IC50 [2] [µM],inhibition [3] [%],inhibition [4] [%],Compound
> 10,> 10,53.8,28.8,O=C(CCCCCCNCc1ccc(O)c2ncccc12)Nc1ccccc1
> 10,> 10,–,–,O=C(CCN1C(=O)c2ccccc2S1(=O)=O)Nc1ccc(O)c2ncccc12
3.1,7.6,67.8,100,Cc1[nH]c2ccccc2c1CCNC(=O)CCCCNCc1cc(Cl)c2cccnc2c1O
> 10,> 10,44.8,12.3,Cc1[nH]c2ccccc2c1CCNC(=O)CCCNCc1ccc(O)c2ncccc12
> 10,> 10,–,–,CN(CCC(=O)Nc1ccc(O)c2ncccc12)c1ccccc1
> 10,> 10,–,–,Cc1nc2ccccc2n1CCC(=O)Nc1ccc(O)c2ncccc12
> 10,8.8,59.5,35.2,Cc1[nH]c2ccccc2c1CCNC(=O)CNCc1cc(Cl)c2cccnc2c1O
> 10,> 10,–,42.9,O=C(CNCc1ccc(O)c2ncccc12)Nc1ccccc1
> 10,> 10,–,–,CN(CCCC(=O)Nc1ccc(O)c2ncccc12)c1ccccc1
6,8.8,56,55,O=C(CCCCCNCc1ccc(O)c2ncccc12)Nc1ccccc1

# Further lines, the molecule ahead of its results:
Compound,IC50 [1] [µM],IC50 [2] [µM],inhibition [3] [%],inhibition [4] [%]
O=C(CCNCc1ccc(O)c2ncccc12)Nc1ccccc1,> 10,> 10,–,9.8
O=C(CCCCNCc1ccc(O)c2ncccc12)Nc1ccccc1,> 10,> 10,–,36.5
Cc1nc2ccccc2n1CCCCC(=O)Nc1ccc(O)c2ncccc12,> 10,> 10,–,–
Cc1[nH]c2ccccc2c1CCNC(=O)CCNCc1ccc(O)c2ncccc12,> 10,> 10,49.8,11.3
O=C(CCCN1C(=O)c2ccccc2S1(=O)=O)Nc1ccc(O)c2ncccc12,> 10,> 10,50.1,–
O=C(CCCCCN1C(=O)c2ccccc2S1(=O)=O)Nc1ccc(O)c2ncccc12,> 10,> 10,–,24.3
Cc1nc2ccccc2n1CCCCCC(=O)Nc1ccc(O)c2ncccc12,> 10,> 10,38.9,–
Cc1[nH]c2ccccc2c1CCNC(=O)CCCCNCc1ccc(O)c2ncccc12,5.3,8.8,61,67.8
Cc1[nH]c2ccccc2c1CCNC(=O)CCNCc1cc(Cl)c2cccnc2c1O,> 10,> 10,–,73.9
O=C(CCCCN1C(=O)c2ccccc2S1(=O)=O)Nc1ccc(O)c2ncccc12,> 10,> 10,–,–
Cc1nc2ccccc2n1CCCC(=O)Nc1ccc(O)c2ncccc12,> 10,> 10,46.9,–
O=C(CCCNCc1ccc(O)c2ncccc12)Nc1ccccc1,5.1,5.7,54.5,83.9
